# Publication PMC7442691 (Nature chemical biology, 2020)
# Experiments:
# FKBP12^F36V-Pin1 = assay: dTAG degradation of FKBP12F36V-Pin1 by immunoblot; type: cell-based, human; conditions: for rescue of dTAG-13 degradation by pretreatment: 2 h pretreatment, then 5 h dTAG-13 500 nM
# [1] = test system: PATU-8988T C1 (Pin1 WT) and C2 (Pin1 KO); assay: Cell viability, dose series in 2D monolayer, C1 vs C2; type: cell-based, human; conditions: juglone 4 days, KPT-6566 3 days
# Pin1 = Pin1 (Homo sapiens, UniProt Q13526); assay: Cellular target engagement, live cell competition with BJP-DTB; type: cell-based; conditions: PATU-8988T cells, 5 h treatment
# Outline: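 PATU-8988T, PC3 or MDA-MB-468 cells (2.5 million per 10 cm plate) were dosed next day with test compound, either as a concentration series for 5 h or at 5 μM over time. Cells were PBS-washed, scraped and lysed (HEPES pH 7.4, NP-40, TCEP, protease inhibitors). Lysate (500 μg protein) took desthiobiotin-tagged probe at 4°C, then streptavidin agarose for 1 h at 4°C. Washed beads were boiled in LDS for immunoblotting.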
# [2] = test system: phospho-CDK1 Tyr15, c-Myc, β-Catenin, NFkB p65; assay: Inhibitor effects on Pin1 downstream signaling; type: cell-based, human; conditions: C2 + FKBP12F36V-Pin1 cells, 5 h
# Outline: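 Cells seeded at 100,000 per 6-well well, treated next day with DMSO, test compound, dTAG-13 or Dox, then lysed in RIPA with protease/phosphatase inhibitors for western blotting. For fractionation, 2 million cells per 10 cm plate were treated 5.5 h, trypsinised and split by nuclear/cytoplasmic extraction kit. For Wnt3a arms, cells had 4 h compound, then Wnt3a (50 ng/mL) for 4 more hours.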
# [3] = test system: PATU-8988T FKBP12^F36V-KRAS^G12V; KRAS^−/− clone; assay: Viability with FKBP12F36V-KRASG12V degradation, 4 days; type: cell-based, human; conditions: 4-day treatment; dTAG-13 100 nM, BJP-06-005-3 5 μM
# Outline: (§1)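 Cells seeded at 100 per well in 96-well plates, one plate per time point, and dosed the day after plating with DMSO, test compound or dTAG-13 at 37°C, 5% CO2. Medium and compound were renewed every 48 h, with Dox 100 ng/mL added for inducible C2 cells. CellTiter-Glo luminescence was normalised to a Day 0 plate read before dosing. At least n = 3 biological replicates.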
# [4] = test system: PATU-8988T cells (parental, C1, C2 and transduced C2); assay: Cell viability, growth over time in 2D-adherent monolayer; type: cell-based, human
# Outline: as §1
# [5] = C2 + FKBP12F36V-Pin1 cells, 5 h
# Pin1, sequence (Q13526 whole entry): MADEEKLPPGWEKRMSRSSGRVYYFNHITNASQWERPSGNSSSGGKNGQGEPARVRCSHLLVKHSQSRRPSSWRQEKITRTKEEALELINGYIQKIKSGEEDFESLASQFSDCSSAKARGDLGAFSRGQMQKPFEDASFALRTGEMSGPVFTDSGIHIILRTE
structure (smiles),measurement,setting,value
CC(C)C[C@H](NC(=O)[C@H](CCc1ccccc1)NC(=O)CN1CCOCC1)C(=O)N[C@@H](Cc1ccccc1)C(=O)N[C@@H](CC(C)C)C(=O)[C@@]1(C)CO1 [carfilzomib],rescue of dTAG-13 degradation by pretreatment,FKBP12^F36V-Pin1,degradation was rescued upon pretreatment
O=C1C=CC(=O)c2c(O)cccc21 [juglone],"anti-proliferative effects, C1 versus C2",[1],identical anti-proliferative effects in C1 and C2
NS(=O)(=O)OC[C@@H]1C[C@@H](n2ccc3c(N[C@H]4CCc5ccccc54)ncnc32)C[C@@H]1O [MLN4924],rescue of dTAG-13 degradation by pretreatment,FKBP12^F36V-Pin1,degradation was rescued upon pretreatment
CC(C)(C)c1ccc(S(=O)(=O)N=C2C=C(SCC(=O)O)C(=O)c3ccccc32)cc1 [KPT-6566],"anti-proliferative effects, C1 versus C2",[1],identical anti-proliferative effects in C1 and C2
same,competition with BJP-DTB for cellular Pin1,Pin1,unable to validate that KPT-6566 engages cellular Pin1
CC[C@H](C(=O)N1CCCC[C@H]1C(=O)O[C@H](CCc1ccc(OC)c(OC)c1)c1ccccc1OCC(=O)NCCCCCCOc1cccc2c1C(=O)N(C1CCC(=O)NC1=O)C2=O)c1cc(OC)c(OC)c(OC)c1 (stereo partly drawn) [dTAG-13],phospho-CDK1 Tyr15,[2],also increased phospho-CDK1 Tyr15
same,time to degradation,FKBP12^F36V-Pin1; 500 nM dTAG-13,2 to 4 h
same,concentration at which hook effect apparent,FKBP12^F36V-Pin1; [5],1 µM
same,concentration of maximal degradation,FKBP12^F36V-Pin1; [5],100 to 500 nM
same,cell viability,[3],modest viability effects
same,cell proliferation,"[4]; C2 + FKBP12F36V-Pin1, 2.5 μM",not at 2.5 μM
same,cell proliferation,"[4]; C2 + FKBP12F36V-Pin1, 100 or 500 nM",diminished cell proliferation after 6–8 days
